# Measured values gathered from unrelated publications.
# Compare with care: the assays were run in different laboratories.
# Target: Serine/threonine-protein kinase Nek2 (NEK2, Homo sapiens, UniProt P51955)
# Sequence (P51955 1-445, as in one of the studies): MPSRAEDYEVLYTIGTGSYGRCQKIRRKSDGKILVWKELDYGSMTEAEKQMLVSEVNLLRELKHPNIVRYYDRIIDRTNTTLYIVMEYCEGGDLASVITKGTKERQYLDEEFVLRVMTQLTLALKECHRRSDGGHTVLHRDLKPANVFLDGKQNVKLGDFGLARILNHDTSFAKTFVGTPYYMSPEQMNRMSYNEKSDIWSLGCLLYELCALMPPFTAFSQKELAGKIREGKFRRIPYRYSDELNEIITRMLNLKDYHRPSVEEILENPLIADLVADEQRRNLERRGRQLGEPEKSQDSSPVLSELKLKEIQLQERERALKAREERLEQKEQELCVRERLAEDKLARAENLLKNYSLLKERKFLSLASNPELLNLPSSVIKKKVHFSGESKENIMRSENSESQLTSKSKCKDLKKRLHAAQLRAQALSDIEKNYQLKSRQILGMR
SMILES,observed,technique,concentration,remaining binding [%]
O=C(NCCCN1CCOCC1)c1ccc(Nc2ncc(Cl)c(-c3ccc(Cl)s3)n2)cc1,binding,competition with immobilised ligand,1 µM,75
C=CC(=O)N1CCC(C(=O)NCC(=O)N2CCN(c3nc(-c4cnc(N)nc4C(F)F)nc(N4CCOCC4)n3)CC2)CC1,binding,competition with immobilised ligand,1 µM,95
CNC(=O)[C@@H]1CC[C@@H](n2c(-c3ccc4cnccc4c3)nc3ccc(C(=O)NCc4cccc(C(N)=O)c4)cc32)C1,binding,competition with immobilised ligand,1 µM,97
COCCOc1nc(-c2ccc(Cl)nc2)nc2c1CN(C(=O)c1ncn3ccccc13)CC2,cell-free assay,competition with immobilised ligand,0.1 µM,100
N[C@@H]1CCN(c2nccc(-c3cnn4ncccc34)n2)C1,binding,,1 µM,100
O=C(NCCCC1CCCCC1)c1ccc(CNC(=O)c2cnn(-c3ccccc3)c2C(F)(F)F)cc1,cell-free assay,competition with immobilised ligand,0.1 µM,100
c1cnn2ncc(-c3ccnc(N4CCC45COC5)n3)c2c1,binding,,1 µM,95
CCCCN(CCCC)C(=O)CN1C[C@@H](c2cc(OC)c3c(c2)OCO3)[C@H](C(=O)O)[C@H]1CC(C)(C)CCC,cell-free assay,competition with immobilised ligand,1 µM,98.7
O=C(c1ccc(Nc2ncc(Cl)c(-c3ccc(Cl)s3)n2)cc1)N1CCC(N2CCCC2)CC1,binding,competition with immobilised ligand,1 µM,65
COc1ccnn2ncc(-c3ccnc(N(C)C)n3)c12,binding,,1 µM,92
CCN1CCN(Cc2ccc(C(=O)Nc3ccc(C)c(Oc4ccc5c(c4)CC(=O)N5)c3)cc2C(F)(F)F)CC1,binding,competition with immobilised ligand,1 µM,100
CN(C)c1nccc(-c2cnn3ncccc23)n1,binding,,1 µM,100
c1cncc(-c2cccc(Nc3nccc(NC4CCCCC4)n3)c2)c1,binding,competition with immobilised ligand,10 µM,97
CN(CCCC(F)(F)F)c1nccc(-c2cnn3ncccc23)n1,binding,,1 µM,100
O=C(Nc1cccnn1)N1CC(C/C=C/c2cncc(Oc3ccc(C(F)(F)F)cn3)n2)C1,cell-free assay,competition with immobilised ligand,1 µM,100
O=C(NCC1CCOCC1)c1n[nH]cc1NC(=O)c1c(F)cccc1F,binding,competition with immobilised ligand,1 µM,87
Cn1cc(Cl)c2c(Oc3c(F)cc(Nc4cc(Cl)nc(N)n4)cc3F)ccnc21,cell-free assay,competition with immobilised ligand,0.1 µM,100
C[C@@H]1CCN(c2nccc(-c3cnn4ncccc34)n2)C1,binding,,1 µM,87
CNC(=O)Nc1ccc2c(c1)[C@@]1(CC2)OC(=O)N(CC(=O)N(Cc2ccc(F)cc2)[C@@H](C)C(F)(F)F)C1=O,cell-free assay,competition with immobilised ligand,1 µM,100
COc1cnc(Nc2cccc(S(N)(=O)=O)c2)nc1N1CCN(c2ccccc2)C(=O)C1,binding,competition with immobilised ligand,1 µM,98
